Data on three compounds can be found in PMC8551014 (Nature chemical biology, 2021).

“Also recorded” adds a separate entry of the source.

Data set [1] relates to mouse splenocytes (C57BL/6). The data set is described as follows: Plasma cell differentiation of LPS-treated mouse splenocytes, flow cytometry. It counts as cell-based. The gist of the method:
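Splenocytes cultured 3 days ±1 μg/mL LPS with test compound (20–1.25 μM, two-fold, DMSO 1:2000). Cells stained with LIVE/DEAD near-IR (1:1000, 20 min, ice), then anti-CD19/CD45R/CD138 (15 min, ice), then permeabilized for intracellular XBP1s. Plasmablasts gated as CD19+ B220-low CD138-high; division from vital-dye dilution. n=3, mean ± SEM; one-tailed t-test.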

For data set [2], the system named is mouse splenocytes (C57BL/6). Briefly: ELISA for secreted IgM from LPS-treated splenocytes. The following applies: 1 μg/mL LPS for three days, 20 μM-1.25 μM. It counts as cell-based. The gist of the method:
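C57BL/6 splenocytes, red cells lysed, CellTrace Violet-loaded, plated at 2.5 × 10^5 cells/well in complete RPMI; ±1 μg/ml LPS; test compound in two-fold dilutions (20–1.25 μM) from DMSO at 1:2000 final; 3 days, 37 °C, 5% CO2. Supernatant IgM by ELISA: 1 μg/ml goat anti-IgM capture, anti-IgM-HRP (1:3000), TMB, 1 N H2SO4 stop, A450. n=3, mean ± SEM; one-tailed t-test.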

A further data set relates to XBP1 mRNA splicing. Briefly: XBP1 mRNA splicing in ER-stressed INS-1 cells. Format: cell-based, rat. To be noted: INS-1 cells treated with brefeldin A or thapsigargin and KIRA8. In short, it runs like this:
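Parental INS-1 cells on poly-D-lysine, grown 48 h. Test compound or DMSO given 1 h before brefeldin A, thapsigargin or DTT. In the sequential format: 10 μM first compound for 30 min, then second compound (0.5 or 1 μM) for 30 min, then 2 mM DTT. Intron-spanning XBP1 RT-PCR, PstI digest, EtBr gel, % spliced. n=3, mean ± SEM; two-tailed t-test versus DTT.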

The next data set deals with IRE1α* (Homo sapiens, UniProt O75460). The data set is described as follows: In vitro determination of IRE1α*–inhibitor complex Kdimer. It counts as biochemical. The following applies: inhibitor-bound IRE1α*.
For data set [3], the target named is dpIRE1α* (dephosphorylated IRE1α*) (Homo sapiens, UniProt O75460). Briefly: In vitro determination of dpIRE1α*–inhibitor complex Kdimer. Format: biochemical. To be noted: relative to apo-dpIRE1α*. In short, it runs like this:
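IRE1α* dephosphorylated overnight at 4 °C with λ-PPase (5:1 molar) in HEPES pH 7.5/NaCl/1 mM MnCl2/DTT/Brij 35; checked by phospho-protein blot. Then titrated two-fold from 2 or 4 μM in Tris pH 7.5 assay buffer; 30 min RT with 50 μM test compound. Alexa647-quencher XBP1 mini-substrate (6 μM final). Fluorescence ex 650/em 665 nm. n=3, mean ± SEM.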

The mark [4] stands for this setting: 1 μg/mL LPS for three days, 20 μM-1.25 μM.

Sequence of dpIRE1α* (dephosphorylated IRE1α*) (O75460 547-977): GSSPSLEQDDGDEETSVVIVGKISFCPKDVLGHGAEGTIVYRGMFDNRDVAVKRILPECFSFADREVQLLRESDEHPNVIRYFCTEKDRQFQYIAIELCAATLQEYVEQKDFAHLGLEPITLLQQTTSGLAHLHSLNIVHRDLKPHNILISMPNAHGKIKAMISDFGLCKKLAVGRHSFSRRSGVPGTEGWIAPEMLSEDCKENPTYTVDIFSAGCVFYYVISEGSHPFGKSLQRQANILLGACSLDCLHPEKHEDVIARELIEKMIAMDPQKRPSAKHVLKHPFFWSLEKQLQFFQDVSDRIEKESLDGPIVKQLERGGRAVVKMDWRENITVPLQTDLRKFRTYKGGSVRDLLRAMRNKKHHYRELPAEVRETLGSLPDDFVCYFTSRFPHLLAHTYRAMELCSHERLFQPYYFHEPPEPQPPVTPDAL
Sequence of IRE1α* (O75460 547-977): as above

Turning to `Cc1ccc2c(NS(=O)(=O)c3ccccc3Cl)cccc2c1Oc1ncccc1-c1ccnc(N[C@H]2CCCNC2)n1` [KIRA8], in data set [1] (setting [4]), the “XBP1s expression in B cells” value was “reductions” and the “plasma cell differentiation, CD138+” value was “reductions”. For the same compound, in data set [1] (10 μM and 20 μM KIRA8, LPS, three days), the “toxicity to splenocytes” value was “cellular toxicity”. The “IgM secretion” value in data set [2] is on record as “reductions”. Besides, the “XBP1 mRNA splicing” value in the data set on XBP1 mRNA splicing is given as “completely suppresses; also recorded: almost completely suppressed”. Also, the “formation of RNase active dimers / dimerization affinity of IRE1α*” value at IRE1α* is “unable to form RNase active dimers at any concentration tested”.

In the case of `O=C(Nc1c[nH]nc1-c1nc2ccc(CN3CCOCC3)cc2[nH]1)NC1CC1` [AT9283], the “lowering of Kdimer of dpIRE1α* when complexed to ligand” value in data set [3] is reported as ~ 80 times.

`NC(=O)Nc1cc(-c2cccc(F)c2)sc1C(=O)N[C@H]1CCCNC1` [AZD7762]: the “lowering of Kdimer of dpIRE1α* when complexed to ligand” value in data set [3] is given as ~ 80 times.
